How the values were obtained:
U2OS = assay: Multiplex assay against U2OS; assay type: toxicity, cell-based; settings: human
How it was run: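 Live cells were stained at seeding with Hoechst33342, BioTracker Green Microtubule Cytoskeleton Dye, MitoTracker Red and Annexin V Alexa Fluor 680, then imaged on a CQ1 microscope at 37°C and 5% CO2 after compound addition. CellPathfinder machine-learning gating split cells into Hoechst high-intensity objects or normal cells. Normal cells were split into healthy, pyknosed or fragmented nuclei, and pyknosed cells into mitotic or apoptotic. Tubulin, mitochondrial-mass and membrane-permeability phenotypes are per cents of healthy-nucleus cells.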

HEK-293T = assay: Incucyte cell viability with HEK293T; assay type: toxicity, cell-based; settings: human, 10 µM, compound concentration 10 uM; further: filed as whole numbers so only -1 and 0 and 1 occur
[1] = 12 h, 1 µM, compound concentration 1 uM, replicate 1
[2] = 12 h, 1 µM, compound concentration 1 uM, replicate 2
[3] = 12 h, 10 µM, compound concentration 10 uM, replicate 1
[4] = 12 h, 10 µM, compound concentration 10 uM, replicate 2
[5] = 24 h, 1 µM, compound concentration 1 uM, replicate 1
[6] = 24 h, 1 µM, compound concentration 1 uM, replicate 2
[7] = 24 h, 10 µM, compound concentration 10 uM, replicate 1
[8] = 24 h, 10 µM, compound concentration 10 uM, replicate 2
[9] = 48 h, 1 µM, compound concentration 1 uM, replicate 1
[10] = 48 h, 1 µM, compound concentration 1 uM, replicate 2
[11] = 48 h, 10 µM, compound concentration 10 uM, replicate 1
[12] = 48 h, 10 µM, compound concentration 10 uM, replicate 2
[13] = 6 h, replicate number 1, timepoint 6 hours
[14] = 12 h, replicate number 1, timepoint 12 hours
[15] = 18 h, replicate number 1, timepoint 18 hours
[16] = 24 h, replicate number 1, timepoint 24 hours

## CCCc1cc(C)[nH]c(=O)c1CNC(=O)c1cc(-c2ccc(N3CCN(C(C)C)CC3)nc2)cc2c1cnn2C(C)C
U2OS; [1]
  Population Apoptotic (%): 64%
  Population Fragmented Nuclei (%): 21%
  Population Healthy Nuclei (%): 53%
  Population Hoechst High Intensity Objects (%): 15%
  Population Membrane Permeable-Phenotype (%): 13%
  Population Mitochondria Different-Phenotype (%): 81%
  Population Mitotic Cells (%): 35%
  Population Normal (%): 84%
  Population Pyknosed Nuclei (%): 24%
  Population Tubulin-Different-Phenotype (%): 81%
  Total Cell Count: 124
U2OS; [2]
  Population Apoptotic (%): 20%
  Population Fragmented Nuclei (%): 19%
  Population Healthy Nuclei (%): 70%
  Population Hoechst High Intensity Objects (%): 10%
  Population Membrane Permeable-Phenotype (%): 8%
  Population Mitochondria Different-Phenotype (%): 91%
  Population Mitotic Cells (%): 80%
  Population Normal (%): 89%
  Population Pyknosed Nuclei (%): 9%
  Population Tubulin-Different-Phenotype (%): 94%
  Total Cell Count: 56
U2OS; [3]
  Population Apoptotic (%): 70%
  Population Fragmented Nuclei (%): 24%
  Population Healthy Nuclei (%): 49%
  Population Hoechst High Intensity Objects (%): 8%
  Population Membrane Permeable-Phenotype (%): 64%
  Population Mitotic Cells (%): 29%
  Population Normal (%): 91%
  Population Pyknosed Nuclei (%): 26%
  Population Tubulin-Different-Phenotype (%): 98%
  Total Cell Count: 82
U2OS; [4]
  Population Apoptotic (%): 85%
  Population Fragmented Nuclei (%): 13%
  Population Healthy Nuclei (%): 47%
  Population Hoechst High Intensity Objects (%): 5%
  Population Membrane Permeable-Phenotype (%): 79%
  Population Mitochondria Different-Phenotype (%): 100%
  Population Mitotic Cells (%): 14%
  Population Normal (%): 94%
  Population Pyknosed Nuclei (%): 38%
  Population Tubulin-Different-Phenotype (%): 100%
  Total Cell Count: 57
U2OS; [5]
  Population Apoptotic (%): 71%
  Population Fragmented Nuclei (%): 18%
  Population Healthy Nuclei (%): 60%
  Population Hoechst High Intensity Objects (%): 13%
  Population Membrane Permeable-Phenotype (%): 20%
  Population Mitochondria Different-Phenotype (%): 89%
  Population Mitotic Cells (%): 28%
  Population Normal (%): 86%
  Population Pyknosed Nuclei (%): 21%
  Population Tubulin-Different-Phenotype (%): 79%
  Total Cell Count: 132
U2OS; [6]
  Population Apoptotic (%): 33%
  Population Fragmented Nuclei (%): 20%
  Population Healthy Nuclei (%): 51%
  Population Hoechst High Intensity Objects (%): 10%
  Population Membrane Permeable-Phenotype (%): 10%
  Population Mitochondria Different-Phenotype (%): 78%
  Population Mitotic Cells (%): 66%
  Population Normal (%): 90%
  Population Pyknosed Nuclei (%): 27%
  Population Tubulin-Different-Phenotype (%): 82%
  Total Cell Count: 53
U2OS; [7]
  Population Apoptotic (%): 88%
  Population Fragmented Nuclei (%): 23%
  Population Healthy Nuclei (%): 36%
  Population Membrane Permeable-Phenotype (%): 80%
  Population Mitotic Cells (%): 11%
  Population Pyknosed Nuclei (%): 39%
  Total Cell Count: 75
U2OS; [8]
  Population Apoptotic (%): 91%
  Population Fragmented Nuclei (%): 8%
  Population Healthy Nuclei (%): 48%
  Population Hoechst High Intensity Objects (%): 9%
  Population Membrane Permeable-Phenotype (%): 85%
  Population Mitochondria Different-Phenotype (%): 100%
  Population Mitotic Cells (%): 8%
  Population Normal (%): 90%
  Population Pyknosed Nuclei (%): 42%
  Population Tubulin-Different-Phenotype (%): 100%
  Total Cell Count: 60
U2OS; [9]
  Population Apoptotic (%): 70%
  Population Fragmented Nuclei (%): 23%
  Population Healthy Nuclei (%): 56%
  Population Hoechst High Intensity Objects (%): 10%
  Population Membrane Permeable-Phenotype (%): 18%
  Population Mitochondria Different-Phenotype (%): 83%
  Population Mitotic Cells (%): 29%
  Population Normal (%): 89%
  Population Pyknosed Nuclei (%): 20%
  Population Tubulin-Different-Phenotype (%): 77%
  Total Cell Count: 142
U2OS; [10]
  Population Apoptotic (%): 46%
  Population Fragmented Nuclei (%): 22%
  Population Healthy Nuclei (%): 59%
  Population Hoechst High Intensity Objects (%): 12%
  Population Membrane Permeable-Phenotype (%): 27%
  Population Mitochondria Different-Phenotype (%): 72%
  Population Mitotic Cells (%): 53%
  Population Normal (%): 87%
  Population Pyknosed Nuclei (%): 18%
  Population Tubulin-Different-Phenotype (%): 74%
  Total Cell Count: 65
U2OS; [11]
  Population Apoptotic (%): 95%
  Population Fragmented Nuclei (%): 26%
  Population Healthy Nuclei (%): 15%
  Population Hoechst High Intensity Objects (%): 14%
  Population Membrane Permeable-Phenotype (%): 89%
  Population Mitochondria Different-Phenotype (%): 100%
  Population Mitotic Cells (%): 4%
  Population Normal (%): 85%
  Population Pyknosed Nuclei (%): 57%
  Population Tubulin-Different-Phenotype (%): 100%
  Total Cell Count: 95
U2OS; [12]
  Population Apoptotic (%): 100%
  Population Fragmented Nuclei (%): 13%
  Population Healthy Nuclei (%): 37%
  Population Hoechst High Intensity Objects (%): 16%
  Population Membrane Permeable-Phenotype (%): 96%
  Population Mitotic Cells (%): 0%
  Population Normal (%): 83%
  Population Pyknosed Nuclei (%): 49%
  Total Cell Count: 82
HEK-293T; [13]
  Growth Rate: 0
HEK-293T; [14]
  Growth Rate: 0
HEK-293T; [15]
  Growth Rate: 0
HEK-293T; [16]
  Growth Rate: 0

## NC(=O)c1ccc2nc(-c3ccc(C4(N)CCC4)cc3)c(-c3ccccc3)n2n1 [BAY-1125976]
U2OS; [1]
  Population Apoptotic (%): 52%
  Population Healthy Nuclei (%): 79%
  Population Hoechst High Intensity Objects (%): 6%
  Population Mitochondria Different-Phenotype (%): 19%
  Population Mitotic Cells (%): 47%
  Population Normal (%): 93%
  Population Tubulin-Different-Phenotype (%): 46%
  Total Cell Count: 239
U2OS; [2]
  Population Apoptotic (%): 42%
  Population Healthy Nuclei (%): 80%
  Population Hoechst High Intensity Objects (%): 12%
  Population Mitotic Cells (%): 57%
  Population Normal (%): 87%
  Population Tubulin-Different-Phenotype (%): 35%
  Total Cell Count: 109
U2OS; [3]
  Population Apoptotic (%): 66%
  Population Healthy Nuclei (%): 92%
  Population Mitochondria Different-Phenotype (%): 24%
  Population Mitotic Cells (%): 33%
  Population Tubulin-Different-Phenotype (%): 27%
  Total Cell Count: 210
U2OS; [4]
  Population Apoptotic (%): 20%
  Population Healthy Nuclei (%): 88%
  Population Hoechst High Intensity Objects (%): 4%
  Population Mitochondria Different-Phenotype (%): 23%
  Population Mitotic Cells (%): 80%
  Population Normal (%): 95%
  Population Tubulin-Different-Phenotype (%): 18%
  Total Cell Count: 165
U2OS; [5]
  Population Apoptotic (%): 42%
  Population Healthy Nuclei (%): 76%
  Population Hoechst High Intensity Objects (%): 5%
  Population Mitochondria Different-Phenotype (%): 18%
  Population Mitotic Cells (%): 57%
  Population Normal (%): 94%
  Population Tubulin-Different-Phenotype (%): 23%
  Total Cell Count: 273
U2OS; [6]
  Population Apoptotic (%): 44%
  Population Healthy Nuclei (%): 77%
  Population Hoechst High Intensity Objects (%): 8%
  Population Mitochondria Different-Phenotype (%): 20%
  Population Mitotic Cells (%): 55%
  Population Normal (%): 91%
  Population Tubulin-Different-Phenotype (%): 13%
  Total Cell Count: 124
U2OS; [7]
  Population Apoptotic (%): 33%
  Population Hoechst High Intensity Objects (%): 1%
  Population Mitochondria Different-Phenotype (%): 31%
  Population Mitotic Cells (%): 66%
  Population Normal (%): 98%
  Population Tubulin-Different-Phenotype (%): 30%
  Total Cell Count: 258
U2OS; [8]
  Population Apoptotic (%): 7%
  Population Healthy Nuclei (%): 87%
  Population Hoechst High Intensity Objects (%): 5%
  Population Mitochondria Different-Phenotype (%): 28%
  Population Mitotic Cells (%): 92%
  Population Normal (%): 94%
  Population Tubulin-Different-Phenotype (%): 25%
  Total Cell Count: 213
HEK-293T; [13]
  Growth Rate: 0
HEK-293T; [14]
  Growth Rate: 0
HEK-293T; [15]
  Growth Rate: 0
HEK-293T; [16]
  Growth Rate: 0

Source: ChEMBL document CHEMBL4689842, “EUbOPEN Chemogenomics Library wave 1” (2021)
